Columns and labels:
Format in all cases: ADME, organism-based
[1] = Drug excretion in female Sprague-Dawley rat urine at 10 mg/kg, po administered as single dose measured at 1 to 4 hrs post-dose by liquid scintillation counting analysis; design: dose 10 mg/kg, route oral; settings: in vivo
Outline: (§1)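 Single [³⁵S]-prodrug dose to rats, i.v. tail-vein bolus (PEG 400/saline vehicle) or oral gavage (citric acid buffer pH 2.5), 5 ml/kg. Urine and feces collected ~1, 4 and 24 h postdose. Radioactivity counted by liquid scintillation and expressed as % of administered dose. Mean and S.D. from nine rats per sex.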

[2] = Drug excretion in female Sprague-Dawley rat urine at 10 mg/kg, po administered as single dose measured at 4 to 24 hrs post-dose by liquid scintillation counting analysis; design: dose 10 mg/kg, route oral; settings: in vivo; outline: as §1
Nucleic Acid = experiment: Ratio of drug level in liver to plasma in female Sprague-Dawley rat at 10 mg/kg, iv administered as bolus dose measured after 1 hr by liquid scintillation counting analysis; design: dose 10 mg/kg, route intravenous; settings: other tissue
Outline: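 Rats received a single iv bolus of the [35S]-labelled prodrug via tail vein in 25% PEG 400/75% saline, 5 ml/kg. Liver (solubilised homogenate) and plasma (EDTA blood, retro-orbital, just before necropsy) were taken at 1, 4 and 24 h and counted by liquid scintillation. The liver/plasma concentration ratio is the mean at each time point, from nine male and nine female rats.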

With `CO[C@@H]1[C@H](OP(=O)(OC[C@H]2O[C@@H](n3cnc4c(N)ncnc43)C[C@@H]2O)[35S]COC(=O)OC(C)C)[C@@H](CO)O[C@H]1n1ccc(=O)[nH]c1=O` (stereo partly drawn) the Drug excretion [1] was 2.04%, the Drug excretion [2] was 34.78% and the Ratio (Nucleic Acid) was 3.89.

— ChEMBL document CHEMBL3526154, “Metabolism, pharmacokinetics, tissue distribution, and stability studies of the prodrug analog of an anti-hepatitis B virus dinucleoside phosphorothioate” (Drug Metab Dispos, 2012)
